# Structures can show the parent of a compound that is named as a salt. Where two headings read alike, the source gives them in different places. Peptide text beside a SMILES is read from it.
# How the values were obtained:
# [1] = test system: isolated pathogens (CRO), mainly Klebsiella pneumoniae, Acinetobacter baumannii, Pseudomonas aeruginosa; test: Drug sensitivity of isolated pathogens; type: cell-based; settings: all isolated pathogens (CRO) of the 20 patients
# [2] = cited from earlier work; for population typical value of CL: critically ill patients
# [3] = cited from earlier work
# [4] = cited from earlier work; for population typical value CL, previous research: critically ill patients
# Population PK model = type: in vivo, human
# Summary of the method: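 NONMEM 7.4 was fitted to 86 plasma concentrations from 20 CVVHDF patients, using FOCE to compare one- and two-compartment models. Interindividual variability was exponential. […] Validation used goodness-of-fit plots, a pcVPC with 1000 simulated patients and a 1000-sample bootstrap.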
# [5] = Plasma concentration of colistin sulfate in patients on CVVHDF; type: in vivo; settings: human, iv, SD
# Summary of the method: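 Adult patients on CVVHDF (AN69 polyacrylonitrile filter; blood flow 100–200 ml/min) received iv colistin sulfate infused over 0.5 h or 2 h. At steady state, samples were drawn from the dorsal foot artery just before dosing (Cmin) and at roughly 0.5, 1, 2, 4 and 6 h after. Plasma was stored at −80°C. Colistin A and B were measured separately by UHPLC-MS/MS on a HILIC column (LOQ 0.027 and 0.053 mg/l) and summed. AUC0−24h was calculated by the trapezoidal rule.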
# [6] = derived from preclinical studies; cited from earlier work
# [7] = cited from earlier work; remark: listed apart in the source
molecule,measurement,setting,value
C[C@@H](O)[C@H]1C(=O)N2C(C(=O)O)=C(S[C@@H]3CN[C@H](C(=O)N(C)C)C3)[C@H](C)[C@H]12 [meropenem],MIC,[1],≥ 8 µg/mL
polymyxin B sulfate,population typical value of CL,[2]; CVVH group,4.52 L/h
same,AUC,"[2]; CVVH group, p < 0.001 vs non-CVVH",27940 ± 10920 ng·h/mL
same,population typical value of CL,[2]; non-CVVH group,1.95 L/h
same,AUC,[2]; non-CVVH group,77890 ± 35660 ng·h/mL
"CC[C@H](C)CCCCC(=O)N[C@@H](CCN)C(=O)N[C@H](C(=O)N[C@@H](CCN)C(=O)N[C@H]1CCNC(=O)[C@H]([C@@H](C)O)NC(=O)[C@H](CCN)NC(=O)[C@H](CCN)NC(=O)[C@H](CC(C)C)NC(=O)[C@@H](CC(C)C)NC(=O)[C@H](CCN)NC1=O)[C@@H](C)O [colistin sulfate] (HELM PEPTIDE1{[CC[C@H](C)CCCCC(=O)[*:2]].[Dab].T.[Dab].[Dab].[Dab].[dL].L.[Dab].[Dab].T}$PEPTIDE1,PEPTIDE1,5:R3-11:R2$$$V2.0)",solubility in water,[3],water-soluble
same,"population typical value CL, previous research",[4]; first of two values,0.994 L/h
same,"population typical value CL, previous research",[4]; second of two values,1.5 L/h
same,plasma concentration range,[4]; non-CRRT patients,280 to 6200 ng/mL
same,"Q, bootstrap median","Population PK model; bootstrap, 1000 samples",27.15 L/h
same,"V1, bootstrap median","Population PK model; bootstrap, 1000 samples",20.58 L
same,"V2, bootstrap median","Population PK model; bootstrap, 1000 samples",34.71 L
same,"θCysC, bootstrap median","Population PK model; bootstrap, 1000 samples",−0.537
same,"θwt, bootstrap median","Population PK model; bootstrap, 1000 samples",1.189
same,"CL, bootstrap median","Population PK model; bootstrap, 1000 samples, 989 successful",3.18 L/h
same,"θCysC, final model estimate","Population PK model; effect of CysC on CL, (CYSC/2.31)^θ",−0.626
same,"θwt, final model estimate","Population PK model; effect of WT on CL, (WT/65)^θ",1.030
same,clearance,"Population PK model; human, plasma, iv",61.5 mL/min
same,"Q, final model estimate","Population PK model; intercompartmental clearance, patients on CVVHDF",25.30 L/h
same,"V1, final model estimate","Population PK model; volume of distribution in the central compartment, patients on CVVHDF",20.50 L
same,"V2, final model estimate","Population PK model; volume of distribution in the peripheral compartment, patients on CVVHDF",33.20 L
same,AUC(0-t),[5],12500 ± 6410 ng·h/mL
same,protein binding rate,[6],about 50%
same,steady-state trough concentration,"[7]; CRRT group, p = 0.328 vs non-CRRT",0.58 ± 0.30 mg/L
same,steady-state trough concentration,[7]; non-CRRT group,0.64 ± 0.25 mg/L
